How the values were obtained:
[1] = target: Histone acetyltransferase KAT2B (Homo sapiens, UniProt Q92831); assay: Binding affinity to PCAF bromodomain (unknown origin) incubated for 60 mins by TR-FRET assay
[2] = target: Bromodomain-containing protein 8 (Homo sapiens, UniProt Q9H0E9); assay: Displacement of biotinylated JQ1 from BRD8 bromodomain (unknown origin) incubated for 20 mins by AlphaLISA assay
[3] = target: T1, ATPase family AAA domain-containing protein 2 (Homo sapiens, UniProt Q6PL18); assay: Displacement of biotinylated JQ1 from ATAD2 bromodomain (unknown origin) incubated for 20 mins by AlphaLISA assay
T1 sequence (Q6PL18 whole entry): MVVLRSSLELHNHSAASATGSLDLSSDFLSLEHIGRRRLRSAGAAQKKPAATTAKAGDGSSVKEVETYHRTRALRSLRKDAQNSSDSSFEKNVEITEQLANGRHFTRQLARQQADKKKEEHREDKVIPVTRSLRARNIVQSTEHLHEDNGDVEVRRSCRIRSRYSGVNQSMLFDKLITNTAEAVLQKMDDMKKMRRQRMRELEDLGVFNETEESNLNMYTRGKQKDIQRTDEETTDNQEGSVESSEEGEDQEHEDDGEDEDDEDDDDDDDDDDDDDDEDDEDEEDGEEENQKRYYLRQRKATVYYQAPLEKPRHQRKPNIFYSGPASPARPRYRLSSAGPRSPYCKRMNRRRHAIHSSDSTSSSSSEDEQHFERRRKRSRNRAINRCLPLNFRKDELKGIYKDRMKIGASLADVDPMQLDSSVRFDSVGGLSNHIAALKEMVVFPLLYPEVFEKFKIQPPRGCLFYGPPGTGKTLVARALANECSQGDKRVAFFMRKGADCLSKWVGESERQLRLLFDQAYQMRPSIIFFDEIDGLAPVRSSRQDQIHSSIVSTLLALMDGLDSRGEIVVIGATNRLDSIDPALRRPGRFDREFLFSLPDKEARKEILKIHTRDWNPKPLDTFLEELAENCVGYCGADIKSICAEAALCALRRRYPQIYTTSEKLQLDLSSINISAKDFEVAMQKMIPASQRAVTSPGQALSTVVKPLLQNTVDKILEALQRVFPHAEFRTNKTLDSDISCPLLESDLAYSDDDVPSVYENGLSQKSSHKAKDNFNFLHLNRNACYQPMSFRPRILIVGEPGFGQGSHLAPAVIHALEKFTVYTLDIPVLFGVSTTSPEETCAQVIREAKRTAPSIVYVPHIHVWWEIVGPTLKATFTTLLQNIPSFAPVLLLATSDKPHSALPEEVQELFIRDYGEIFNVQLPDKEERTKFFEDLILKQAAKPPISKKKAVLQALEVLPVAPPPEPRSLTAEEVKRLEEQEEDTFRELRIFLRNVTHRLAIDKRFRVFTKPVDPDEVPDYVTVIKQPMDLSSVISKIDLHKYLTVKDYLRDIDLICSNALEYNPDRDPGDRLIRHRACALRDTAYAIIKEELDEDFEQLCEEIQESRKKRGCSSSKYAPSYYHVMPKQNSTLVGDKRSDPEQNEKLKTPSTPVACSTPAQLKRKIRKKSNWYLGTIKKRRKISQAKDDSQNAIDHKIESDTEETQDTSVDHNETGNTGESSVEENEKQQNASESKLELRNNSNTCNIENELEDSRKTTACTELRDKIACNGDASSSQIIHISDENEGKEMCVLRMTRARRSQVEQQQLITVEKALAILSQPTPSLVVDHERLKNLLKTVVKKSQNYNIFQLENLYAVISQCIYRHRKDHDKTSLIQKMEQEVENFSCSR

[4] = Cmax in mouse at 30 mg/kg,po; format: ADME, organism-based; set-up: dose 30 mg/kg, route po; conditions: in vivo
[5] = Volume of distribution at steady state in rat at 1 mg/kg,iv; format: ADME, organism-based; conditions: in vivo, read-out: Vdss
[6] = Half life in rat plasma at 1 mg/kg,iv; format: ADME, organism-based
[7] = Protein binding in mouse plasma; format: ADME, cell-free; conditions: read-out: PPB (converted)
[8] = Intrinsic clearance in mouse liver microsomes; format: ADME, Microsome; conditions: read-out: CLH
[9] = AUC (0 to infinity) in dog at 2.5 mg/kg,po; format: ADME, organism-based, Canis lupus familiaris; set-up: dose 2.5 mg/kg, route po; conditions: in vivo
[10] = Half life in dog plasma at 0.5 mg/kg,iv; format: ADME, organism-based, Canis lupus familiaris
[11] = Volume of distribution at steady state in dog at 0.5 mg/kg,iv; format: ADME, organism-based, Canis lupus familiaris; conditions: in vivo, read-out: Vdss
[12] = Unbound Cmax in human patient with progression lymphoma at 300 mg,po QD consecutively for 14 days; format: ADME; conditions: in vivo, 336 h, time 14 day
Procedure, shortened: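 Oral dosing in patients with hematologic malignancies, cycles at escalating doses; 300 mg cohort sampled at day 14. Unbound Cmax = free fraction × Cmax.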

[13] = Clearance in dog assessed as liver blood flow at 0.5 mg/kg,iv; format: ADME, organism-based, Canis lupus familiaris; conditions: in vivo
[14] = Cmax in mouse at 10 mg/kg,sc; format: ADME, organism-based; set-up: dose 10 mg/kg, route sc; conditions: in vivo
[15] = Tmax in mouse at 10 mg/kg,sc; format: ADME, organism-based; conditions: in vivo
[16] = Unbound AUC in mouse at 10 mg/kg,sc; format: ADME, organism-based; conditions: in vivo
MV4-11 = assay: Antitumor activity against human MV4-11 cells xenografted in BALB/c mouse assessed as tumor growth inhibition at 30 mg/kg,po BID for 28 days; format: functional; conditions: MV4-11, 672 h, time 28 day, read-out: TGI
Procedure, shortened: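 Single-agent efficacy in MV-4-11 AML mouse xenograft. Tumor volume (mm3) and percent body-weight change were tracked over the treatment days.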

[17] = Toxicity against BALB/c mouse plasma xenografted with human MV4-11 cells assessed as body weight loss at 30 mg/kg,po QD for 28 days; format: organism-based; conditions: in vivo, 672 h, time 28 day
Procedure, shortened: (§1)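 Body weight change (%) followed in MV-4-11 AML mouse xenograft during 28 days of oral single-agent dosing (30 mg/kg once or twice daily, 60 mg/kg once daily), vehicle PO BID as control.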

[18] = Toxicity against BALB/c mouse plasma xenografted with human MV4-11 cells assessed as body weight loss at 60 mg/kg,po QD for 28 days; format: organism-based; conditions: in vivo, 672 h, time 28 day; procedure, shortened: as §1
[19] = Toxicity in rat assessed as GI mucosal erosion at 2 to 20 mg/kg,po QD consecutive for 14 days followed by 2 weeks recovery period; format: organism-based; conditions: in vivo, 336 h, dose 2-20 mg/kg, time 14 day
Procedure, shortened: (§2)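 Oral suspension given once daily for 14 consecutive days (rat 2, 6, 20 mg/kg; dog 2, 4, 6 mg/kg) in dose range-finding and GLP repeat-dose studies, GLP arms with an added 2-week recovery period; histopathology and clinical pathology findings recorded.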

[20] = Toxicity in rat assessed as GI mucosal ulceration at 2 to 20 mg/kg,po QD consecutive for 14 days followed by 2 weeks recovery period; format: organism-based; conditions: in vivo, 336 h, dose 2-20 mg/kg, time 14 day; procedure, shortened: as §2
[21] = Toxicity in rat assessed as degeneration of testicular seminiferous epithelium at 2 to 20 mg/kg,po QD consecutive for 14 days followed by 2 weeks recovery period; format: organism-based; conditions: in vivo, 336 h, dose 2-20 mg/kg, time 14 day; procedure, shortened: as §2
[22] = Toxicity in dog assessed as GI mucosal erosion at 2 to 6 mg/kg,po QD consecutive for 14 days followed by 2 weeks recovery period; format: organism-based, Canis lupus familiaris; conditions: in vivo, 336 h, dose 2-6 mg/kg, time 14 day; procedure, shortened: as §2
[23] = Toxicity in dog assessed as GI mucosal ulceration at 2 to 6 mg/kg,po QD consecutive for 14 days followed by 2 weeks recovery period; format: organism-based, Canis lupus familiaris; conditions: in vivo, 336 h, dose 2-6 mg/kg, time 14 day; procedure, shortened: as §2

Chain of Bromodomain-containing protein 8 (Q9H0E9 whole entry, the tested form may be a part): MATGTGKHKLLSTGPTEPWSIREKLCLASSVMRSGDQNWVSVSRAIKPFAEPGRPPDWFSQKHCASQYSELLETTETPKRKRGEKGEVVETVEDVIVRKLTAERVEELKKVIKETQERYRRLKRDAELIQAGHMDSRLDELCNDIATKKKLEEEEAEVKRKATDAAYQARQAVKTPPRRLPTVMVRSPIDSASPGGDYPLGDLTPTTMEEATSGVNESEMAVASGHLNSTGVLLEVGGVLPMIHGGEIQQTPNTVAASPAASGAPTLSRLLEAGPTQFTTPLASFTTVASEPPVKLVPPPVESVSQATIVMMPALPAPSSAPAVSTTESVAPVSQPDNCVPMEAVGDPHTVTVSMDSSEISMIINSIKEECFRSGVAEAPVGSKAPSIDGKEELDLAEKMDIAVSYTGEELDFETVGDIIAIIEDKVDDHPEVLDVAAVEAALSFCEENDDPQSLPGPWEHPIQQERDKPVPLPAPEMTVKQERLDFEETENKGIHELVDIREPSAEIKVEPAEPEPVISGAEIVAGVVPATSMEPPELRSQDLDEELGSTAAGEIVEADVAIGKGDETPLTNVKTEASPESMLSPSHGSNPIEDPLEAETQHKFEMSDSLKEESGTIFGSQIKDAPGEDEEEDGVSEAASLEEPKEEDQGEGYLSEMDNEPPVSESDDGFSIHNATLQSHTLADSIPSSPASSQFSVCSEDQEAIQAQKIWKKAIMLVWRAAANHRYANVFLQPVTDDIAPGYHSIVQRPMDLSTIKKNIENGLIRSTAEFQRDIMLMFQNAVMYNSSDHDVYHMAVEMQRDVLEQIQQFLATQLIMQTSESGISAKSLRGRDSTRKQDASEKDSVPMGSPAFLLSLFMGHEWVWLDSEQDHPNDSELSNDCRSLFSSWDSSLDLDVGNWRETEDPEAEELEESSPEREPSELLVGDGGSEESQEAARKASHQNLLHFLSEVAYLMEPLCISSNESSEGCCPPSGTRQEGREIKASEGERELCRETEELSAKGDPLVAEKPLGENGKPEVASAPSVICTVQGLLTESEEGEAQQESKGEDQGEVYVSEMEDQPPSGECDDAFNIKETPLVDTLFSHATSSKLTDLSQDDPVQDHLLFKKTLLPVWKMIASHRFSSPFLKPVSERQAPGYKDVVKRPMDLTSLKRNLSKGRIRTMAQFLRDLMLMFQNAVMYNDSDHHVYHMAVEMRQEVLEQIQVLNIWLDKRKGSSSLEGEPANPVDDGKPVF
Chain of Histone acetyltransferase KAT2B (Q92831 whole entry): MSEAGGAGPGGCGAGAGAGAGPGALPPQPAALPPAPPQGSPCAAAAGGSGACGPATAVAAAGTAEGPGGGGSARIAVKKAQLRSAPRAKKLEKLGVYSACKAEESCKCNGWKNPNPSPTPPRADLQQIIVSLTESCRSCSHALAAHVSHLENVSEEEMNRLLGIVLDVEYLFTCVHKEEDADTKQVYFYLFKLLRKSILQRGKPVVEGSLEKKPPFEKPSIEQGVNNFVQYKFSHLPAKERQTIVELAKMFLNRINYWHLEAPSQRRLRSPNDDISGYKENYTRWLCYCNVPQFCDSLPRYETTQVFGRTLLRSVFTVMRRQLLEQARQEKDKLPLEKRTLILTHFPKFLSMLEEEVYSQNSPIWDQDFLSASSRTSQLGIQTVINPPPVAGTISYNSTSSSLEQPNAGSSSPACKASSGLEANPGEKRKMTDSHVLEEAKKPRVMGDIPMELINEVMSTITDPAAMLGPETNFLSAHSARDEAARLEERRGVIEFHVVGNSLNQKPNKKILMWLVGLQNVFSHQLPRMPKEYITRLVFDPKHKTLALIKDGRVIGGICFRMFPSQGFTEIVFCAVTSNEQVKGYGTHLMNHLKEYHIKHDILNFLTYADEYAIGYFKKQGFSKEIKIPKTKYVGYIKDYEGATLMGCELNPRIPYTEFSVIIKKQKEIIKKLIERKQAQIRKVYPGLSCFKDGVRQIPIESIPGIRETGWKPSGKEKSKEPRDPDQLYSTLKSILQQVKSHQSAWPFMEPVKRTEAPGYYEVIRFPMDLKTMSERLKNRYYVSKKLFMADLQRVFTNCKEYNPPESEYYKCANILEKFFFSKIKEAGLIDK

IC50 [1]: > 20 µM | IC50 [2]: > 15 µM | IC50 [3]: > 80 µM | Cmax [4]: 24 µM | Vd [5]: 1.3 L/kg | half-life [6]: 0.93 h | fraction unbound [7]: 0.03 | predicted hepatic clearance [8]: 30 mL/min/kg | AUC(0-inf) [9]: 28 µM·h | half-life [10]: 9 h | Vd [11]: 1.2 L/kg | fCmax [12]: 0.3 µM | QH [13]: 6% | Cmax [14]: 8.4 µM | Tmax [15]: 1.3 h | fAUC [16]: 1.5 µM·h
SMILES: Cc1noc2c1-c1ccccc1C(c1ccc(Cl)cc1)=N[C@H]2CC(N)=O [PELABRESIB]
inhibition in vivo at 30 mg/kg (MV4-11): 80% | Activity [17]: Non-Toxic | Activity [18]: Non-Toxic | Activity [19]: Toxic | Activity [20]: Toxic | Activity [21]: Toxic | Activity [22]: Toxic | Activity [23]: Toxic
